High-throughput results (PubChem)
Only some compounds are listed: those with a hit (about 4.3% of all), similar ones and a draw of the others.
OX1R antag-1 – antagonists of human orexin 1 receptor | AID 434989 | 330,000 tested, 0.43% active | inhibition, % at 5 µM | CHO/OX1R cells, Fluo-8 calcium fluorescence, orexin A;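 active = inhibition above its plate's threshold, mean inhibition of all tested compounds on the plate plus 3 SD, cut at about 37% in these data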
CHO parental Ca – counter-screen for OX1R antagonists: effect in parental CHO cells; parental CHO-K1, ATP-induced calcium, Fluo-8 fluorescence; inhibition, % at 5.6 µM; 330,000 tested, 0.63% active; AID 463079;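 active = inhibition above that plate's mean sample inhibition plus 3 SD, cut at about 26% in these data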
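Assay system: untransfected parental CHO cell line. Also added: ATP agonist challenge. Dosing: one dose, 5.6 µM nominal. Measured by: Fluo-8 fluorescence. Read-out: % inhibition. Benchmarks: ATP wells versus no-ATP DMSO wells. Repeats: no replicates.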
GalR3 antag – human GalR3 antagonism; O60755; HEK293 GalR3-CNG cAMP membrane potential fluorescence; galR3 body fused to GalR1 C-terminus; inhibition, % at 3 µM; 360,000 tested, 0.44% active; AID 651719;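 active = inhibition above the screen-wide average plus 3 SD, cut at about 13% in these data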;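 note: forskolin and galanin both at EC90 stimulate the cells; cAMP rise reported by CNG channel membrane potential dye signal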
Target sequence (O60755 1-299 limits assumed): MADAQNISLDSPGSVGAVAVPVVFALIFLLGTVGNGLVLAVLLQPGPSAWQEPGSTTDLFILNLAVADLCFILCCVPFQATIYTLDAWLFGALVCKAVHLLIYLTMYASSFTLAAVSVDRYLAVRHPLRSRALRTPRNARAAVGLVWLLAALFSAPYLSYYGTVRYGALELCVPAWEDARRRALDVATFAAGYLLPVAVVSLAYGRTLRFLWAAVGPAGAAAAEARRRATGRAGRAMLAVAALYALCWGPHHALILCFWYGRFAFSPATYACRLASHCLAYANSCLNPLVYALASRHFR
TAAR1 antagonist – human TAAR1 antagonism; Q96RJ0; CHO RD-HGA16 TAAR1, Fluo-8 calcium fluorescence, antagonist; inhibition, % at 3 µM; 360,000 tested, 1.5% active;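 active = inhibition above a per-plate cutoff, the mean inhibition of test compounds on that plate plus 3 SD, cut at about 49% in these data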
Target sequence (Q96RJ0 whole entry, looked up): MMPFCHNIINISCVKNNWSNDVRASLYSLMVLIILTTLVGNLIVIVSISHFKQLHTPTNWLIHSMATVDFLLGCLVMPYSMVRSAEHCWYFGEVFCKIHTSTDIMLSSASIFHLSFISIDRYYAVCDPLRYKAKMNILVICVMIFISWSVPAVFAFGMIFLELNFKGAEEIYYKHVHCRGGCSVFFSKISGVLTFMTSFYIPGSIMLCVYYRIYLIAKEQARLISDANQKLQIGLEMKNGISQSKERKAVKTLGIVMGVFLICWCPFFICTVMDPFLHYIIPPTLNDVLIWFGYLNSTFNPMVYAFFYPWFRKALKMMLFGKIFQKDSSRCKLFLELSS
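System: RD-HGA16 CHO cells with stable hTAAR1 and Gα16 | Probe or stimulus: EC80 β-phenethylamine stimulus | Dosing: 3 µM, single point | Times: Dye loading 75 min at 37 °C, then 30 min room temperature | Measured by: Fluo-8 calcium-sensitive fluorescence | Read-out basis: % inhibition of agonist calcium response | Replicates: n of 1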
TAAR1 ag – human TAAR1 agonism. AID 624467. activation, % at 3 µM. CHO RD-HGA16 TAAR1, Fluo-8 calcium fluorescence; vehicle wells 0%, saturating PEA agonist 100%. Q96RJ0. 360,000 tested, 0.99% active;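 active = activation above the mean activation of all test compounds in the run plus 3 SD, cut at about 38% in these data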
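Signal – calcium-sensitive Fluo-8 signal, excitation 470-495, emission 515-575 nm · System – RD-HGA16 (CHO) cells co-expressing Gα16 and hTAAR1 · Incubation – 17-24 h seeding, 75 min 37 °C dye, 30 min RT · Compound dosing – 3 µM single concentration · Repeats – no replicates (n 1)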
OX1R antag-2 – blocks the human orexin 1 receptor; 330,000 tested, 1.8% active; OX1R-expressing cells, FRET antagonist read-out; inhibition, % at 6.6 µM; O43613; in the data active = inhibition mostly above about 38%, no sharp cut-off; inactive = mostly below about 40%
Numbers stand for hits; n = inactive; x = not tested or not shown.

SMILES	OX1R antag-1	CHO parental Ca	GalR3 antag	TAAR1 antagonist	TAAR1 ag	OX1R antag-2
CCn1c(=O)c(C(=O)Nc2nc3ccccc3[nH]2)c(O)c2ccccc21	106	98	n	93	n	n
COC(=O)c1ccc(CN2C(=O)[C@]3(OCCC=C[C@H]3C)c3ccccc32)cc1	x	x	n	n	n	x
Cc1onc(-c2ccccc2)c1C(=O)Nc1nc(-c2ccc(F)c(F)c2)cs1	n	n	n	n	38.8	n
CCn1c(=O)c(C(=O)NNC(=O)c2cccc(Cl)c2)c(O)c2ccccc21	98	95	n	71	38	n
COc1cccc(/C=C/C(=O)NNC(=O)c2ccco2)c1OC	n	n	n	n	n	n
CCOC(=O)c1sc(NC(=O)Nc2ccccc2)cc1C	n	n	n	n	n	61
Fc1cccc(Cc2c(-c3ccccc3)nc3c(Cl)cc(C(F)(F)F)cn23)c1	x	x	n	n	n	x
CCOc1ccc2nc(NC(=O)c3ccc(C)o3)sc2c1	n	n	n	n	n	38
O=S(=O)(c1cccs1)N1CCCc2ccccc21	n	56.3	n	n	n	n
N#Cc1ccc(Nc2nc(-c3ccc(O)cc3O)cs2)cc1C(F)(F)F	n	n	x	x	x	53
CCC(C)c1ccc(C(CC)NC(=O)C2CCCO2)cc1 (stereo not drawn)	n	n	n	n	n	n
CC(C)CCOc1ccc(Cl)cc1CN1CCOCC1	n	n	n	n	39	n
CCO[C@@H]1OC(C(=O)N2CCN(Cc3ccccc3)CC2)=C[C@H](c2ccc(C(F)(F)F)cc2)[C@H]1CCCO	n	n	n	n	n	n
Cc1ccc(SCc2c(C(=O)N/N=C/c3cccs3)nnn2-c2nonc2N)cc1	x	x	n	62.1	n	x
COc1ccc(-n2c(C)cc(=O)[nH]c2=O)cc1	n	n	n	n	n	n
CN1C[C@@H](CO)O[C@@H](n2cnc3c(N4CCOCC4)ncnc32)C1	x	x	n	n	n	x
O=C1OC2(c3ccccc31)c1cc(I)c(O)c(I)c1Oc1c2cc(I)c(O)c1I	106	94	x	x	x	91
O=C(CN1CCc2ccccc2C1)Nc1cccc(S(=O)(=O)N2CCCC2)c1	n	n	n	n	38	n
CC(C)C(OC(=O)CN1C(=O)COc2ccccc21)C(=O)NC1CCCCC1 (stereo not drawn)	n	n	n	n	n	n
O=C(NNC(=S)Nc1ccccc1)c1cccs1	n	n	n	n	n	n
COC(=O)c1c(C)oc2ccc(N(C(=O)c3ccncc3)S(=O)(=O)c3ccc4ccccc4c3)cc12	n	n	n	49.9	n	n
Cc1cc(NC(=O)CSc2nnc(-c3ccccc3)n2Cc2ccco2)no1	n	n	n	n	n	n
C=CCn1c(CSCc2ccc(C)cc2)nnc1SCC(=O)NCc1ccccc1	n	n	n	50.2	n	n
CN(CC(=O)Nc1ccccc1Cl)C(=O)COC(=O)c1cccs1	n	n	n	n	n	n
CC(CCc1ccccc1)NC(=O)COC(=O)c1cccc2ccccc12 (stereo not drawn)	n	n	n	n	n	n
SMILES	OX1R antag-1	CHO parental Ca	GalR3 antag	TAAR1 antagonist	TAAR1 ag	OX1R antag-2
CCOc1ccc(OCCN2C(=O)NC(Cc3c[nH]c4ccccc34)C2=O)cc1 (stereo not drawn)	n	n	n	n	n	43
CCCCNC(=O)C[C@H]1C[C@@]2(C(=O)OC)C(=C[C@H](COCc3ccccc3)O[C@@H]2C)N(CCC2=CCCCC2)C1=O	x	x	n	n	n	x
O=C1C(Cl)=C(Nc2ccc(O)cc2)C(=O)c2ccccc21	43.9	44.9	n	55.6	n	156.2
Cc1ccc(CNC(=O)c2cc3c(=O)n4ccccc4nc3n(CC3CCCO3)c2=N)cc1 (stereo not drawn)	n	n	x	x	x	66
CCN(CC)C(=O)CN1C(=O)c2cccc3cccc(c23)C1=O	n	n	n	n	n	69
CC(=O)c1ccc(Nc2ncnc3ccc(Br)cc23)cc1	x	x	n	n	n	x
CN(CC(=O)Nc1ccc(Cl)c(C(F)(F)F)c1)C(=O)c1cn2ccccc2n1	n	n	n	n	n	n
Cc1cc(C)nc(/N=C(\N)Nc2ccc(S(N)(=O)=O)cc2)n1	n	n	n	n	n	n
COc1cccc(CNC(=O)c2cccnc2Sc2ccccc2)c1	x	x	n	n	n	x
CC(C)CNC(=O)C1(C)CCCN1C(=O)Cc1cccc2ccccc12 (stereo not drawn)	x	x	n	n	n	x
O=C(Nc1cccn(Cc2c(Cl)cccc2Cl)c1=O)c1c(Cl)cccc1Cl	n	n	n	n	n	55.7
COC(=O)C1=C(C(=O)OC)[C@@H]2N(C)c3ccccc3[C@@]23C[C@@H](CO)N(C(=O)C2CCC2)C3=N1	n	n	n	n	n	n
CCN(CC(=O)NCc1ccc(F)cc1)C(=O)c1ccc(C(=O)c2ccccc2)cc1	n	n	n	n	n	n
COc1cc(/C=C2/SC(N)=NC2=O)ccc1Oc1ccc([N+](=O)[O-])cc1[N+](=O)[O-]	n	n	n	n	n	n
O=C(NCc1ccco1)C1CCN(C(=O)c2cc3sccc3n2Cc2ccc(Cl)cc2)CC1	69	37	n	n	n	n
CC(C)(C)OC(=O)C[C@@H]1C/C=C\C[C@H](CC(=O)N(CCO)Cc2ccccc2)C(=O)NC[C@@H](c2ccccc2)OC1=O	n	n	n	n	n	54
CCC(c1nnnn1-c1ccc2c(c1)OCCO2)N1CCN(c2cc(C)ccc2C)CC1 (stereo not drawn)	x	x	n	n	n	x
CCN1C(=O)N/C(=C/c2ccc(Sc3ccc(C)cc3)o2)C1=O	61	64	n	65	n	n
Cc1ccccc1C(=O)Nc1cccc(-c2cn3ccccc3n2)c1	n	n	n	n	n	73
Cc1ccc(-c2ccc(CN3C(C(C)C)C(=O)N(Cc4cn(CCC5OCCO5)nn4)CCS3(=O)=O)cc2)c(C)c1 (stereo not drawn)	x	x	n	n	n	x
Cc1ccc(/C=N/NC(=O)c2nnn(-c3nonc3N)c2C(C)C)s1	n	n	n	n	47.3	n
Cc1nc2ccccc2c2oc(C(=O)Nc3ccc(C(C)C)cc3)cc12	n	n	n	n	n	66
O=[N+]([O-])c1cccc(NC(=S)Nc2nc(-c3ccccc3Cl)cs2)c1	n	64	n	n	n	n
CC(=O)N1CCN(C(=O)COC(=O)/C=C/c2ccccc2[N+](=O)[O-])CC1	n	n	n	n	n	37
COc1ccc(N(CC(=O)NCc2cccc(OC)c2)S(=O)(=O)c2c(C)noc2C)cc1	n	n	n	n	n	n
CC(NC(=O)CN(c1cccc(C(F)(F)F)c1)S(=O)(=O)c1ccc(Cl)c([N+](=O)[O-])c1)c1ccccc1 (stereo not drawn)	n	36	n	n	n	n
Oc1c(I)cc(Cl)c2cccnc12	48.8	41.2	n	n	n	61.4
O=C(CSc1nc2ccc(N3CCOCC3)cc2c(=O)n1CCc1ccccc1)NCC1CCCO1 (stereo not drawn)	n	n	n	52	n	n
